Measured values as given in ChEMBL document CHEMBL1773037, “Evaluation of superior BACE1 cleavage sequences containing unnatural amino acids” (Bioorg Med Chem, 2011).
Activity calls are given as the source filed them. The rule behind the calls is not given here. Starred links: 1 amine or outer side, 2 acyl side, 3 side chain; linkers in the order of their positions; H or OH if unused. Non-standard residues stand in square brackets, D forms with d. Residues, ends and D or L forms follow the SMILES beside them. X1 = O=C(O)[C@@H]1Cc2ccccc2CN1[C@H](N[*:1])C(=O)[*:2]; 2Thi = N[C@@H](Cc1cccs1)C(=O)O; Cha = N[C@@H](CC1CCCCC1)C(=O)O; Cit = NC(=O)NCCC[C@H](N)C(=O)O; Phg = N[C@H](C(=O)O)c1ccccc1; Tle = CC(C)(C)[C@H](N)C(=O)O; Nva = CCC[C@H](N)C(=O)O; Abu = CC[C@H](N)C(=O)O

Assays:
[1] = biological target: Beta-secretase 1 (Homo sapiens) (UniProt P56817); assay: Activity of recombinant BACE assessed as substrate cleavage at 300 uM after 3 hrs by HPLC analysis
Chain of Beta-secretase 1 (Homo sapiens) (P56817 whole entry, the tested form may be a part): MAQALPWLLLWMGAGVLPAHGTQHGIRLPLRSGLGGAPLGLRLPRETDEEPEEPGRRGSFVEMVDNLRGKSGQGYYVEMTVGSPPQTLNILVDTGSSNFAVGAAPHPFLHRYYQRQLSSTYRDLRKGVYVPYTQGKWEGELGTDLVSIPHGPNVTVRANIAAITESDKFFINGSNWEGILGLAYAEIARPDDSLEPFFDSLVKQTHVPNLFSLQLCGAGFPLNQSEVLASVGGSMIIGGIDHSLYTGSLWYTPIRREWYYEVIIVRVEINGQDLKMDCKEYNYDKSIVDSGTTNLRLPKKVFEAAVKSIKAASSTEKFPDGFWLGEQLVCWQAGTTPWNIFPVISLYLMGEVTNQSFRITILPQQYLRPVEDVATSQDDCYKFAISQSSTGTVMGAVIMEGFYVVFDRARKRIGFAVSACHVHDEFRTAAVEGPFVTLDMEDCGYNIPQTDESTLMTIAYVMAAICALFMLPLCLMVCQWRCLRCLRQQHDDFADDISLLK
Outline: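 Individually synthesized, purified substrates at 300 µM in 40 mM AcONa buffer, pH 4.5, 37 °C. rBACE1 used at 60 nM (P1, P4 substrates), 30 nM (P2, P3 substrates) or 10 nM (P1' substrates and the dodecapeptide). Aliquots taken at 0, 1 and 3 h, quenched with 7 M GuHCl, and the decrease in each substrate peak monitored by HPLC.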

[2] = biological target: Beta-secretase 1 (Homo sapiens) (UniProt P56817); assay: Activity of recombinant BACE assessed as retention time of substrate by HPLC method
[3] = biological target: Beta-secretase 1 (Homo sapiens) (UniProt P56817); assay: Activity of recombinant BACE assessed as retention time of C-terminal fragment by HPLC method

Activity [1]	retention time [2] [h]	retention time [3] [h]	Compound
Active	0.517	–	CC[C@H](C)[C@H](N)C(=O)N[C@@H](CO)C(=O)N[C@@H](CCC(=O)O)C(=O)N[C@H](C(=O)N[C@@H](CC(N)=O)C(=O)N[C@@H](CC(C)C)C(=O)N[C@@H](CC(=O)O)C(=O)N[C@@H](C)C(=O)N[C@@H](CCC(=O)O)C(=O)N[C@@H](Cc1ccccc1)C(=O)N[C@@H](CCCNC(=N)N)C(=O)N[C@@H](Cc1cnc[nH]1)C(N)=O)[C@@H](C)CC (H-ISEINLDAEFRH-NH2)
Active	0.521	–	CC[C@H](C)[C@H](N)C(=O)N[C@@H](CO)C(=O)N[C@@H](CCC(=O)O)C(=O)N[C@H](C(=O)N[C@@H](CCSC)C(=O)N[C@@H](CC(C)C)C(=O)N[C@@H](CC(=O)O)C(=O)N[C@@H](C)C(=O)N[C@@H](CCC(=O)O)C(=O)N[C@@H](Cc1ccccc1)C(=O)N[C@@H](CCCNC(=N)N)C(=O)N[C@@H](Cc1cnc[nH]1)C(N)=O)C(C)C (H-ISEVMLDAEFRH-NH2)
Active	0.622	–	CCC[C@H](NC(=O)[C@H](CC(C)C)NC(=O)[C@H](CC(N)=O)NC(=O)[C@@H](NC(=O)[C@H](CCC(=O)O)NC(=O)[C@H](CO)NC(=O)[C@@H](N)[C@@H](C)CC)C(C)C)C(=O)N[C@@H](C)C(=O)N[C@@H](CCC(=O)O)C(=O)N[C@@H](Cc1ccccc1)C(=O)N[C@@H](CCCNC(=N)N)C(=O)N[C@@H](Cc1cnc[nH]1)C(N)=O (H-ISEVNL[Nva]AEFRH-NH2)
Active	0.409	0.217	CC[C@H](NC(=O)[C@H](CC(N)=O)NC(=O)[C@@H](NC(=O)[C@H](CCC(=O)O)NC(=O)[C@H](CO)NC(=O)[C@@H](N)[C@@H](C)CC)C(C)C)C(=O)N[C@@H](CC(=O)O)C(=O)N[C@@H](C)C(=O)N[C@@H](CCC(=O)O)C(=O)N[C@@H](Cc1ccccc1)C(=O)N[C@@H](CCCNC(=N)N)C(=O)N[C@@H](Cc1cnc[nH]1)C(N)=O (H-ISEVN[Abu]DAEFRH-NH2)
Active	0.45	0.217	CCC[C@H](NC(=O)[C@H](CC(N)=O)NC(=O)[C@@H](NC(=O)[C@H](CCC(=O)O)NC(=O)[C@H](CO)NC(=O)[C@@H](N)[C@@H](C)CC)C(C)C)C(=O)N[C@@H](CC(=O)O)C(=O)N[C@@H](C)C(=O)N[C@@H](CCC(=O)O)C(=O)N[C@@H](Cc1ccccc1)C(=O)N[C@@H](CCCNC(=N)N)C(=O)N[C@@H](Cc1cnc[nH]1)C(N)=O (H-ISEVN[Nva]DAEFRH-NH2)
Active	0.474	–	CC[C@H](C)[C@H](N)C(=O)N[C@@H](CO)C(=O)N[C@@H](CCCNC(N)=O)C(=O)N[C@H](C(=O)N[C@@H](CC(N)=O)C(=O)N[C@@H](CC(C)C)C(=O)N[C@@H](CC(=O)O)C(=O)N[C@@H](C)C(=O)N[C@@H](CCC(=O)O)C(=O)N[C@@H](Cc1ccccc1)C(=O)N[C@@H](CCCNC(=N)N)C(=O)N[C@@H](Cc1cnc[nH]1)C(N)=O)C(C)C (H-IS[Cit]VNLDAEFRH-NH2)
Active	0.582	–	CC[C@H](C)[C@H](N)C(=O)N[C@@H](CO)C(=O)N[C@H](C(=O)N[C@H](C(=O)N[C@@H](CC(N)=O)C(=O)N[C@@H](CC(C)C)C(=O)N[C@@H](CC(=O)O)C(=O)N[C@@H](C)C(=O)N[C@@H](CCC(=O)O)C(=O)N[C@@H](Cc1ccccc1)C(=O)N[C@@H](CCCNC(=N)N)C(=O)N[C@@H](Cc1cnc[nH]1)C(N)=O)C(C)C)c1ccccc1 (H-IS[Phg]VNLDAEFRH-NH2)
–	0.269	–	CCC[C@H](N)C(=O)N[C@@H](C)C(=O)N[C@@H](CCC(=O)O)C(=O)N[C@@H](Cc1ccccc1)C(=O)N[C@@H](CCCNC(=N)N)C(=O)N[C@@H](Cc1cnc[nH]1)C(N)=O (H-[Nva]AEFRH-NH2)

The remaining lines, values behind:

Compound	Activity [1]	retention time [2] [h]	retention time [3] [h]
CC[C@H](C)[C@H](N)C(=O)N[C@@H](CO)C(=O)N[C@@H](CCC(=O)O)C(=O)N[C@H](C(=O)N[C@@H](CC(=O)O)C(=O)N[C@@H](CC(C)C)C(=O)N[C@@H](CC(=O)O)C(=O)N[C@@H](C)C(=O)N[C@@H](CCC(=O)O)C(=O)N[C@@H](Cc1ccccc1)C(=O)N[C@@H](CCCNC(=N)N)C(=O)N[C@@H](Cc1cnc[nH]1)C(N)=O)C(C)C (H-ISEVDLDAEFRH-NH2)	Active	0.49	–
CC[C@H](C)[C@H](N)C(=O)N[C@@H](CO)C(=O)N[C@@H](CCC(=O)O)C(=O)N[C@H](C(=O)N[C@@H](CC(N)=O)C(=O)N[C@@H](CC(=O)O)C(=O)N[C@@H](CC(=O)O)C(=O)N[C@@H](C)C(=O)N[C@@H](CCC(=O)O)C(=O)N[C@@H](Cc1ccccc1)C(=O)N[C@@H](CCCNC(=N)N)C(=O)N[C@@H](Cc1cnc[nH]1)C(N)=O)C(C)C (H-ISEVNDDAEFRH-NH2)	Active	–	–
CC[C@H](C)[C@H](N)C(=O)N[C@@H](CO)C(=O)N[C@@H](CCC(=O)O)C(=O)N[C@H](C(=O)N[C@@H](CC(N)=O)C(=O)N[C@@H](Cc1ccccc1)C(=O)N[C@@H](CC(=O)O)C(=O)N[C@@H](C)C(=O)N[C@@H](CCC(=O)O)C(=O)N[C@@H](Cc1ccccc1)C(=O)N[C@@H](CCCNC(=N)N)C(=O)N[C@@H](Cc1cnc[nH]1)C(N)=O)C(C)C (H-ISEVNFDAEFRH-NH2)	50%	0.502	–
CC[C@H](C)[C@H](N)C(=O)N[C@@H](CO)C(=O)N[C@@H](CCC(=O)O)C(=O)N[C@H](C(=O)N[C@@H](CC(N)=O)C(=O)N[C@@H](CC(C)C)C(=O)N[C@@H](CCSC)C(=O)N[C@@H](C)C(=O)N[C@@H](CCC(=O)O)C(=O)N[C@@H](Cc1ccccc1)C(=O)N[C@@H](CCCNC(=N)N)C(=O)N[C@@H](Cc1cnc[nH]1)C(N)=O)C(C)C (H-ISEVNLMAEFRH-NH2)	Active	0.622	–
CC[C@H](NC(=O)[C@H](CC(C)C)NC(=O)[C@H](CC(N)=O)NC(=O)[C@@H](NC(=O)[C@H](CCC(=O)O)NC(=O)[C@H](CO)NC(=O)[C@@H](N)[C@@H](C)CC)C(C)C)C(=O)N[C@@H](C)C(=O)N[C@@H](CCC(=O)O)C(=O)N[C@@H](Cc1ccccc1)C(=O)N[C@@H](CCCNC(=N)N)C(=O)N[C@@H](Cc1cnc[nH]1)C(N)=O (H-ISEVNL[Abu]AEFRH-NH2)	Active	0.585	–
CC[C@H](C)[C@H](N)C(=O)N[C@@H](CO)C(=O)N[C@@H](CCC(=O)O)C(=O)N[C@H](C(=O)N[C@@H](CC(N)=O)C(=O)N[C@@H](CCSC)C(=O)N[C@@H](CC(=O)O)C(=O)N[C@@H](C)C(=O)N[C@@H](CCC(=O)O)C(=O)N[C@@H](Cc1ccccc1)C(=O)N[C@@H](CCCNC(=N)N)C(=O)N[C@@H](Cc1cnc[nH]1)C(N)=O)C(C)C (H-ISEVNMDAEFRH-NH2)	Active	–	–
CC[C@H](C)[C@H](N)C(=O)N[C@@H](CO)C(=O)N[C@@H](CCC(=O)O)C(=O)N[C@H](C(=O)N[C@@H](CC(N)=O)C(=O)N[C@@H](CC1CCCCC1)C(=O)N[C@@H](CC(=O)O)C(=O)N[C@@H](C)C(=O)N[C@@H](CCC(=O)O)C(=O)N[C@@H](Cc1ccccc1)C(=O)N[C@@H](CCCNC(=N)N)C(=O)N[C@@H](Cc1cnc[nH]1)C(N)=O)C(C)C (H-ISEVN[Cha]DAEFRH-NH2)	–	0.573	0.217
CC[C@H](C)[C@H](N)C(=O)N[C@@H](CO)C(=O)N[C@@H](CCC(=O)O)C(=O)N[C@H](C(=O)N[C@@H](CC(N)=O)C(=O)N[C@@H](CCCNC(N)=O)C(=O)N[C@@H](CC(=O)O)C(=O)N[C@@H](C)C(=O)N[C@@H](CCC(=O)O)C(=O)N[C@@H](Cc1ccccc1)C(=O)N[C@@H](CCCNC(=N)N)C(=O)N[C@@H](Cc1cnc[nH]1)C(N)=O)C(C)C (H-ISEVN[Cit]DAEFRH-NH2)	Active	0.344	0.217
CC[C@H](C)[C@H](N)C(=O)N[C@@H](CO)C(=O)N[C@@H](CCC(=O)O)C(=O)N[C@H](C(=O)N[C@@H](CC(N)=O)C(=O)N[C@H](C(=O)N[C@@H](CC(=O)O)C(=O)N[C@@H](C)C(=O)N[C@@H](CCC(=O)O)C(=O)N[C@@H](Cc1ccccc1)C(=O)N[C@@H](CCCNC(=N)N)C(=O)N[C@@H](Cc1cnc[nH]1)C(N)=O)C(C)(C)C)C(C)C (H-ISEVN[Tle]DAEFRH-NH2)	–	0.479	0.217
CC[C@H](C)[C@H](N)C(=O)N[C@@H](CO)C(=O)N[C@@H](CCC(=O)O)C(=O)N[C@H](C(=O)N[C@@H](Cc1cccs1)C(=O)N[C@@H](CC(C)C)C(=O)N[C@@H](CC(=O)O)C(=O)N[C@@H](C)C(=O)N[C@@H](CCC(=O)O)C(=O)N[C@@H](Cc1ccccc1)C(=O)N[C@@H](CCCNC(=N)N)C(=O)N[C@@H](Cc1cnc[nH]1)C(N)=O)C(C)C (H-ISEV[2Thi]LDAEFRH-NH2)	Active	0.551	–
CCC[C@H](NC(=O)[C@@H](NC(=O)[C@H](CCC(=O)O)NC(=O)[C@H](CO)NC(=O)[C@@H](N)[C@@H](C)CC)C(C)C)C(=O)N[C@@H](CC(C)C)C(=O)N[C@@H](CC(=O)O)C(=O)N[C@@H](C)C(=O)N[C@@H](CCC(=O)O)C(=O)N[C@@H](Cc1ccccc1)C(=O)N[C@@H](CCCNC(=N)N)C(=O)N[C@@H](Cc1cnc[nH]1)C(N)=O (H-ISEV[Nva]LDAEFRH-NH2)	Active	0.521	–
CCC[C@H](NC(=O)[C@H](CCC(=O)O)NC(=O)[C@H](CO)NC(=O)[C@@H](N)[C@@H](C)CC)C(=O)N[C@@H](CC(N)=O)C(=O)N[C@@H](CC(C)C)C(=O)N[C@@H](CC(=O)O)C(=O)N[C@@H](C)C(=O)N[C@@H](CCC(=O)O)C(=O)N[C@@H](Cc1ccccc1)C(=O)N[C@@H](CCCNC(=N)N)C(=O)N[C@@H](Cc1cnc[nH]1)C(N)=O (H-ISE[Nva]NLDAEFRH-NH2)	Active	0.496	–
CC[C@H](C)[C@H](N)C(=O)N[C@@H](CO)C(=O)N[C@H](C(=O)N[C@H](C(=O)N[C@@H](CC(N)=O)C(=O)N[C@@H](CC(C)C)C(=O)N[C@@H](CC(=O)O)C(=O)N[C@@H](C)C(=O)N[C@@H](CCC(=O)O)C(=O)N[C@@H](Cc1ccccc1)C(=O)N[C@@H](CCCNC(=N)N)C(=O)N[C@@H](Cc1cnc[nH]1)C(N)=O)C(C)C)N1Cc2ccccc2C[C@H]1C(=O)O (H-IS[X1]VNLDAEFRH-NH2)	–	0.628	–
